One data set addresses T1, CYP1B1.3 (Homo sapiens, UniProt Q16678).
T1 sequence (Q16678 1-543): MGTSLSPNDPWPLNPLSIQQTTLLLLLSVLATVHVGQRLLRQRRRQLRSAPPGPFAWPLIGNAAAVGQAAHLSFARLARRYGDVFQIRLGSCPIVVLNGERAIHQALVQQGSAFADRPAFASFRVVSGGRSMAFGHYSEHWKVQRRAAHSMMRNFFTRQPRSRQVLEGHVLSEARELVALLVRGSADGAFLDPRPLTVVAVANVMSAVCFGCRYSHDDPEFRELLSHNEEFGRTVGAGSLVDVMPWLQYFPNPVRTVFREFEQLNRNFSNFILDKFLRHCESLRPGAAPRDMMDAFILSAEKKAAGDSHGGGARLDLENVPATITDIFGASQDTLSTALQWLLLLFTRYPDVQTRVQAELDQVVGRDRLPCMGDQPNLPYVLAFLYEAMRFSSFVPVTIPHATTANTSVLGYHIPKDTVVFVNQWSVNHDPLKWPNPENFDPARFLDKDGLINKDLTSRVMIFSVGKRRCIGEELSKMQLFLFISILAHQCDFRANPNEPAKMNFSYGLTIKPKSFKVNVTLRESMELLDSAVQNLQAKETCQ
Type of data set: in vitro ADME. The conditions noted are these: peak intensities.

The next data set has as its target T2, CYP1A2 (Homo sapiens, UniProt P05177).
T2 sequence (P05177 1-516): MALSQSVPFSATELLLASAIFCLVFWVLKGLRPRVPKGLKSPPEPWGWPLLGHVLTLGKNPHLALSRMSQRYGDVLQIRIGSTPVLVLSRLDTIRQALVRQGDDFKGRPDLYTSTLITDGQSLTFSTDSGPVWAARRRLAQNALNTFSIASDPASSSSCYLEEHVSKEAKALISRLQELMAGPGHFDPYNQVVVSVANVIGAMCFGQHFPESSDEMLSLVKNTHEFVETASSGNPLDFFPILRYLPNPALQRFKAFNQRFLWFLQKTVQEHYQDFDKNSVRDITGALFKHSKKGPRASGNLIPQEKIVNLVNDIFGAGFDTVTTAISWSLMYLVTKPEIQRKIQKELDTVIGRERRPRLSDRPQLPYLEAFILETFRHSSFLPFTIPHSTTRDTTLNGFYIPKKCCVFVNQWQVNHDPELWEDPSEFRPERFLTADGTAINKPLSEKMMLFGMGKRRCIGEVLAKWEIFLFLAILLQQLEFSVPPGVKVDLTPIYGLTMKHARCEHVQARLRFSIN
The format is in vitro ADME. The conditions noted are these: peak intensities.

In the next data set the target is T3, CYP2B6 (Homo sapiens, UniProt P20813).
T3 sequence (P20813 1-491): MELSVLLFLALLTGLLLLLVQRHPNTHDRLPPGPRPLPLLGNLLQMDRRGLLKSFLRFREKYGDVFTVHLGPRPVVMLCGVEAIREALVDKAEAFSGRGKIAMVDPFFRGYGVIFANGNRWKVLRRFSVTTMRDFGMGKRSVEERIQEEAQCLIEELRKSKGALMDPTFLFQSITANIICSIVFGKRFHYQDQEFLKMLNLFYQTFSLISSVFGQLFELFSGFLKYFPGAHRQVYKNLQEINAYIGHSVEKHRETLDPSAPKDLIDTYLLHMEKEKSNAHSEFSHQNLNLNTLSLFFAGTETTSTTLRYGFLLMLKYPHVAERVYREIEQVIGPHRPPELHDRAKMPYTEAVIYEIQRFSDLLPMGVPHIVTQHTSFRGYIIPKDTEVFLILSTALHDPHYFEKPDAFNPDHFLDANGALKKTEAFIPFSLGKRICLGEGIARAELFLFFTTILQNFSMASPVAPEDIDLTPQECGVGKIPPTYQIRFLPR
Type of data set: in vitro ADME. The conditions noted are these: peak intensities. An outline of the steps:
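E. coli membranes co-expressing CYP2B6 and NADPH-P450 reductase (50 pmol P450) incubated with 60 µM methoxyflavone test compound at 37 °C for 20 min. Reaction started after 1 min preincubation with NADPH-generating system (0.5 mM NADP+, 5 mM glucose 6-phosphate, 0.5 unit/mL glucose 6-phosphate dehydrogenase). Stopped with ice-cold CH3CN, then centrifuged. Supernatant analysed by LC-MS/MS (positive ESI); products reported as peak intensities, from two or three determinations.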

The next data set concerns the target T4, CYP1B1.1 (Homo sapiens, UniProt Q16678).
T4 sequence (Q16678 1-543): T1 sequence (Q16678 1-543)
Type of data set: in vitro ADME. The conditions noted are these: peak intensities.

Another data set has as its target T5, CYP1A1 (Homo sapiens, UniProt P04798).
T5 sequence (P04798 1-512): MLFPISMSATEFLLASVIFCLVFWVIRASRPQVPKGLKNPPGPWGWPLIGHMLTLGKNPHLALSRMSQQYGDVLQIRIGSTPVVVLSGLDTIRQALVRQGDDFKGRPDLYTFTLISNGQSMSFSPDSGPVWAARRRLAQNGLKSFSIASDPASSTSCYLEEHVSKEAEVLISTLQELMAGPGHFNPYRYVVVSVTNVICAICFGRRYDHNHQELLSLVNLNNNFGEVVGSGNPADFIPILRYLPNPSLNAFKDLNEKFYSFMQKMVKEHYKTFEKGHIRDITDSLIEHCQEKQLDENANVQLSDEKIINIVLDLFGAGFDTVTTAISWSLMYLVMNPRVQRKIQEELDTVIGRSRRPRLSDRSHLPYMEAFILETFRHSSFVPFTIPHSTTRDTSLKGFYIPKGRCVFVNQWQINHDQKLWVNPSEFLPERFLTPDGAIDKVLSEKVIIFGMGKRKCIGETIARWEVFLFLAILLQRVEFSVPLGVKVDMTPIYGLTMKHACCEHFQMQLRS
Type of data set: in vitro ADME. The conditions noted are these: peak intensities. An outline of the steps: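 Reconstituted system: purified E. coli-expressed CYP1A1 (50 pmol), NADPH-P450 reductase (100 pmol), DLPC (50 µg), no b5. Incubated with 60 µM methoxyflavone test compound at 37 °C for 20 min after 1 min preincubation, started with NADPH-generating system (0.5 mM NADP+, 5 mM glucose 6-phosphate, 0.5 unit/mL dehydrogenase). Quenched with ice-cold CH3CN and centrifuged. LC-MS/MS positive ESI; product as peak intensity, two or three determinations.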

The test system of a further data set is Hela and SH-SY5Y cells. The conditions noted are these: ref Fatokun et al. (2013; 2014); cited from earlier work.

Take `COc1ccccc1-c1cc(=O)c2ccccc2o1` [2′MeF, 2′-methoxyflavone]: the “formation of 2′Me239a (possibly 2′OHF)” value at CYP1B1.3, at CYP2B6 and on CYP1B1.1 was “highly active” in each case. Besides, the “formation of 2′Me255a (m/z 255 product)” value on CYP1B1.3, at CYP1A2, on CYP2B6, at CYP1B1.1 and on CYP1A1 was “very low levels” each time.
With `COc1ccc(-c2cc(=O)c3ccccc3o2)cc1OC` [3′,4′-dimethoxyflavone, reference compound], the “prevention of decreases in cell viability caused by N-methyl-N′-nitro-N-nitrosoguanine” value in the data set with Hela and SH-SY5Y cells is on record as “effectively prevent decreases in cell viability”.
As for `COc1ccc(-c2cc(=O)c3ccccc3o2)cc1` [4′MeF, 4′-methoxyflavone], the “prevention of decreases in cell viability caused by N-methyl-N′-nitro-N-nitrosoguanine” value with Hela and SH-SY5Y cells is “effectively prevent decreases in cell viability”.

(Values after PMC7881365 (Xenobiotica; the fate of foreign compounds in biological …, 2020).)
